High-throughput results from PubChem.
Hits are enriched below; roughly 5.8% of the tested compounds scored in any of these assays.
14-3-3 Bad PPI: disrupts binding of bovine 14-3-3 zeta to phospho-Bad peptide. P63103. TR-FRET 14-3-3zeta/Dy647-pBad peptide displacement, 1 h. inhibition, % at 21.7 µM. hit rate 0.71% among 220,000. AID 781;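 active means inhibition above about 70%, limit read from the data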;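 further: 0% = full 14-3-3 plus peptide FRET controls and 100% = background without 14-3-3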
Target sequence (P63103 whole entry, looked up): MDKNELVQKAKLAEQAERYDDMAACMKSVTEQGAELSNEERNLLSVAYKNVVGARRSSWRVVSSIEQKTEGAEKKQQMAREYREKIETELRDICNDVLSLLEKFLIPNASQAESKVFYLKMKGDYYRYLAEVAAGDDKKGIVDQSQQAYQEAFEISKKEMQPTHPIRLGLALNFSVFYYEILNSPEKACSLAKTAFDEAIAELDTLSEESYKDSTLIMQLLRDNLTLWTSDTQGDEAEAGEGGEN
RBBP9 inhibitor: inhibitors of human serine hydrolase RBBP9; O75884; hit rate 0.2% among 220,000; inhibition, % at 7.94 µM; recombinant RBBP9, FP-Rh probe fluorescence polarization;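 active means inhibition above the campaign mean of all tested compounds plus 3 SD, cut at about 14% in these data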;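 further: plate controls were DMSO wells with RBBP9 for no effect and wells lacking RBBP9 protein for full effect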
Target sequence (O75884 whole entry, looked up): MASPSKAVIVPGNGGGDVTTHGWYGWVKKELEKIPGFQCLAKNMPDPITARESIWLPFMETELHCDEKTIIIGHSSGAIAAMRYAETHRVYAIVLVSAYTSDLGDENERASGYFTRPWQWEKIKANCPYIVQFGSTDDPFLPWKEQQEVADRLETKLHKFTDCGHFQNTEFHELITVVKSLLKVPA
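Assay system: recombinant human RBBP9; Reagent: Serine-hydrolase probe FP-Rh, 375 nM pre-mixing; Doses: 7.94 µM single dose, 0.794% DMSO; Incubation: 30 min then 45 min, 25 °C; Detection: fluorescence polarization (mP), excitation 525 nm, emission 598 nm; Evaluation: percent inhibition from mP, scaled between DMSO and no-protein wells.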
KCC2 mod: KCC2 (human) Cl- transport modulation | Q9H2X9 | KCC2 cells, thallium flux FluoZin-2 fluorescence | B-score of Tl+ flux slope (higher = more flux/activation; lower = inhibition) at 10 µM | hit rate 2.2% among 190,000 | AID 1456;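 active means thallium flux slope and its plate-corrected score both differing from the plate sample mean at a set confidence after two filtering rounds, in either direction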;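 further: slope of fluorescence scaled to starting intensity during 10 to 20 s after thallium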
WT yeast gro inh: growth inhibition of WT yeast, mitochondrial fusion screen. mitochondrial fusion phenotypic screen, WT strain. inhibition, % at 10 µM. hit rate 2.1% among 190,000. AID 1362; in the data active means inhibition above about 58%; tested in S. cerevisiae
p47phox inh: inhibitors of human p47phox binding; p47phox/p22phox peptide binding, fluorescence polarization, 2 h; inhibition, % at 24.7 µM; P14598; AID 1274; hit rate 0.53% among 220,000;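 active means inhibition above about 30%, limit read from the data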;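 further: 0% = p47phox with labelled peptide and 100% = labelled peptide alone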
ROMK mod: human ROMK K+ channel modulation, primary screen. P48048. Tet-inducible ROMK, thallium flux fluorescence; actives lie on both sides. B-score at 10 µM. hit rate 2% among 130,000. AID 1918;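 active means signal ratio slope over the read window, or its plate-corrected B-score, at least 3 SD from the plate mean, either direction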;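 further: B-score of the F/F0 ratio slope over 7 to 12 s after thallium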
Active calls of the source: *; x = not tested or not shown; + = active, no number.

SMILES | 14-3-3 Bad PPI | RBBP9 inhibitor | KCC2 mod | WT yeast gro inh | p47phox inh | ROMK mod
CC(=O)NC(c1ccc([N+](=O)[O-])cc1)c1c(O)ccc2ccccc12 (centres undefined) | -8.7 | -3.8 | 0.439 | -1.7 | -4.4 | -0.978
Cc1c(Cl)ccc2c(C(=O)NCCN3CCCCC3)cc(-c3ccccn3)nc12 | 5.8 | -9.1 | 1.1 | 94.2* | -8.9 | 0.0435
CCOC(=O)c1c(NC(=O)CCC(=O)O)sc2c1CC(C)(C)OC2 | -6.4 | 3.0 | -2.29 | -4.0 | -5.5 | 2.03
CCCNS(=O)(=O)c1ccc(OC)c(Cl)c1Cl | -2.6 | -1.7 | x | -10.4 | 30.4* | -0.97
COC(=O)c1ccc(NC(=S)NC(=O)c2cc(-c3ccccc3)nc3ccccc23)cc1 | -4.6 | -5.0 | 6* | 4.3 | -12.7 | 0.616
O=C(NCc1ccco1)c1cccnc1-c1nc2ccccc2s1 | -7.0 | -10.7 | -0.698 | 63.8* | 2.7 | x
CSc1ccc(CN(C)Cc2nc3ccccc3c(=O)[nH]2)cc1 | 9.5 | -3.1 | -0.407 | x | -10.7 | x
Cc1[nH]c2ccccc2c1/C=N/NC(=O)CCC(=O)NCc1ccccc1 | -6.2 | -2.1 | 0.458 | -13.8 | -2.3 | x
S=c1nc(-c2ccc(Br)cc2)oc2c1CCCC2 | -8.3 | -5.3 | 82.6* | 2.8 | 6.5 | x
O=C(Nc1nc2ccccc2n1CCOc1ccc(Cl)cc1)c1ccco1 | 2.4 | 2.8 | x | 69.8* | -20.6 | x
Cc1ccccc1-c1nnc(-c2ccc(Br)cc2)o1 | -7.0 | -1.7 | 1.13 | 9.3 | -5.3 | 0.273
C=CCn1c(C)csc1=Nc1ccc(C(=O)O)cc1 | 1.6 | 0.5 | 0.671 | -15.9 | 4.0 | -0.427
c1ccc(NCc2nc3ccccc3n2CCOc2ccccc2)cc1 | 0.0 | -6.8 | -8.21e-05 | 77.2* | -26.8 | -0.493
COc1cccc(C(=O)N2CCN(C3CCC(c4ccccc4)CC3)CC2)c1 (centres undefined) | 74.6* | -0.1 | x | 6.5 | -1.6 | x
CC1CC2=C(NC(=S)NC2c2ccccc2F)/C(=C/c2ccccc2F)C1 (centres undefined) | -8.8 | -13.1 | 1.06 | 79.8* | -7.6 | -0.381
CC(C)(C)C(=O)NC(=C(Cl)Cl)P(=O)(O)O | 46.8 | -6.7 | -3.8* | -11.9 | 22.3 | x
Cc1ccc(C)c(NC(=O)CSc2nnc(-c3ccco3)o2)c1 | -8.2 | -2.6 | 0.294 | 7.1 | -6.3 | x
CCc1ccc(CN(C)Cc2nc(-c3cccc(Cl)c3)no2)nc1 | -10.0 | -3.7 | -2.18 | 17.5 | 10.1 | 0.401
Cc1sc(NC(=O)c2ccccc2)c(C(c2ccccn2)N2CCN(CCO)CC2)c1C (centres undefined) | -7.0 | -6.9 | -0.215 | 8.6 | -23.5 | x
CC(C)C(NC(=O)C(Cc1ccccc1)NC(=O)OCc1ccccc1)C(=O)O (centres undefined) | 4.0 | -1.3 | 0.0262 | 3.9 | 2.4 | 1.5
COc1ccc(-c2nsc3c(N4CCCCC4C)ncnc23)cc1 (centres undefined) | -14.2 | -4.7 | x | 74.6* | -12.2 | -0.753
O=C(NCC(c1ccco1)N1CCCC1)c1ccccc1F (centres undefined) | 3.6 | 2.5 | -0.636 | x | -10.1 | -0.123
O=C(NC(=S)N1CCCc2ccccc21)c1ccc(Br)cc1 | -8.1 | -5.9 | 71.8* | 48.2 | -13.2 | x
CS(=O)(=O)c1cnc(-c2ccccc2)nc1-c1ccc(Cl)c(Cl)c1 | 72.7* | 3.6 | -1.98 | 4.7 | 3.5 | 0.343
CCn1c(CCNC(=O)c2ccc(OC)cc2)nnc1SCC(=O)Nc1ccccc1F | -3.6 | -7.9 | -0.0268 | -2.1 | 6.7 | -0.224
SMILES | 14-3-3 Bad PPI | RBBP9 inhibitor | KCC2 mod | WT yeast gro inh | p47phox inh | ROMK mod
CCCCNC(=S)N(C)/N=C/c1ccc(F)cc1 | 10.0 | -1.1 | 0.645 | 44.0 | -3.8 | -0.315
COc1ccc(Br)cc1CN(C)CC(=O)Nc1ccccc1Cl | 2.1 | -4.0 | 0.00386 | 67.1* | -6.3 | x
O=C(Nc1ccc(F)cc1F)c1cccn1-c1ncc(C(F)(F)F)cc1Cl | -3.2 | 0.6 | x | 3.1 | -4.8 | x
FC(F)(F)c1ccnc(Sc2n[nH]c(C(F)(F)F)n2)c1 | 2.3 | -8.4 | x | x | -17.9 | x
O=C(N/N=C/c1cn(Cc2ccccc2)c2ccccc12)c1cccnc1 | -4.2 | -38.7 | 0.0959 | -3.2 | -1.8 | x
CC(C)CCNC(=S)Nc1ccc([N+](=O)[O-])cc1 | 2.1 | -3.6 | -2.37 | 78.9* | -20.5 | 2.25
c1cncc(-c2nc(-c3ccco3)cs2)c1 | 73.2* | -2.4 | x | 0.9 | -5.6 | x
